For data set [1], the system named is RAW264.7. As to the kind of experiment: Antiinflammatory activity in mouse RAW264.7 cells assessed as inhibition of LPS-induced NO production pretreated for 2 hrs followed by LPS stimulation measured after 24 hrs by Griess assay. The data set is classed as functional, cell-based. Summed up: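 RAW264.7 murine macrophages (DMEM, 10% serum, 37 °C, 5% CO2) seeded at 5 × 10^4 cells/well and cultured 18 h. Compounds tested at 1–100 μM (DMSO 0.1% v/v), with LPS (E. coli 0127:B8) at 100 ng mL−1. Supernatant nitrite read with Griess reagent (10 min, room temperature, OD540).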
(In general: Nitrite, measured by Griess reagent, commonly stands in for NO production.)

Data set [2] concerns RAW264.7. The experiment in a line: Antiinflammatory activity in LPS-induced mouse RAW264.7 cells assessed as TNFalpha levels at 5 uM pretreated for 2 hrs followed by LPS stimulation and measured after 12 hrs by ELISA (reference value: 5313.7 +/- 420.9 pg/ml). The data set is classed as functional. Summed up: (§1)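 RAW264.7 murine macrophages (DMEM, 10% serum, 37 °C, 5% CO2) seeded at 5 × 10^5 cells per well, pretreated 2 h with compound at 10, 5, 2.5 or 1.25 μM (DMSO 0.1% v/v), then LPS (E. coli 0127:B8) 100 ng mL−1 added. Supernatant TNF-α or IL-6 read by mouse ELISA kit after 6, 12 and 24 h. Mean ± SD, n = 3, three independent experiments.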
Background: In an ELISA, binding on a coated surface is turned into a signal by an enzyme label.

Data set [3] relates to RAW264.7. As to the kind of experiment: Antiinflammatory activity in LPS-induced mouse RAW264.7 cells assessed as TNFalpha levels at 1.25 uM pretreated for 2 hrs followed by LPS stimulation and measured after 6 hrs by ELISA (reference value: 4377.1 +/- 318.6 pg/ml). It is filed as functional. Summed up: as §1
For data set [4], the system named is RAW264.7. As to the kind of experiment: Antiinflammatory activity in LPS-induced mouse RAW264.7 cells assessed as TNFalpha levels at 2.5 uM pretreated for 2 hrs followed by LPS stimulation and measured after 6 hrs by ELISA (reference value: 4377.1 +/- 318.6 pg/ml). It is filed as functional. Summed up:
as §1

Data set [5] has as its system RAW264.7. The experiment in a line: Antiinflammatory activity in LPS-induced mouse RAW264.7 cells assessed as TNFalpha levels at 5 uM pretreated for 2 hrs followed by LPS stimulation and measured after 6 hrs by ELISA (reference value: 4377.1 +/- 318.6 pg/ml). It is filed as functional. The essentials:
as §1

Data set [6] concerns RAW264.7. The experiment in a line: Antiinflammatory activity in LPS-induced mouse RAW264.7 cells assessed as TNFalpha levels at 10 uM pretreated for 2 hrs followed by LPS stimulation and measured after 6 hrs by ELISA (reference value: 4377.1 +/- 318.6 pg/ml). The data set is classed as functional. Summed up:
as §1

Data set [7] relates to RAW264.7. As to the kind of experiment: Antiinflammatory activity in LPS-induced mouse RAW264.7 cells assessed as TNFalpha levels at 10 uM pretreated for 2 hrs followed by LPS stimulation and measured after 12 hrs by ELISA (reference value: 5313.7 +/- 420.9 pg/ml). It is filed as functional. The essentials: as §1
Data set [8] can be described thus: Cytotoxicity against mouse RAW264.7 cells assessed as cell viability at 10 uM after 48 hrs by MTT assay (reference value: 100%). It is filed as cell-based. To be noted: read-out: Activity. Summed up: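 RAW264.7 cells seeded at 4 × 10^3 per well, cultured overnight, exposed to compound (DMSO 0.1% v/v) for 48 h. MTT 0.5 mg mL−1 added for 4 h at 37 °C, formazan dissolved in DMSO, OD570 read. Viability relative to medium-only cells set as 100%. Mean ± SD (n = 5), three independent experiments.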

Data set [9] has as its system RAW264.7. As to the kind of experiment: Antiinflammatory activity in LPS-induced mouse RAW264.7 cells assessed as TNFalpha levels at 10 uM pretreated for 2 hrs followed by LPS stimulation and measured after 24 hrs by ELISA (reference value: 9653.7 +/- 377.3 pg/ml). It is filed as functional. Summed up: as §1
Data set [10] relates to RAW264.7. The experiment in a line: Antiinflammatory activity in LPS-induced mouse RAW264.7 cells assessed as TNFalpha levels at 5 uM pretreated for 2 hrs followed by LPS stimulation and measured after 24 hrs by ELISA (reference value: 9653.7 +/- 377.3 pg/ml). It is filed as functional. The essentials:
as §1

The subject of data set [11] is RAW264.7. As to the kind of experiment: Antiinflammatory activity in LPS-induced mouse RAW264.7 cells assessed as TNFalpha levels at 2.5 uM pretreated for 2 hrs followed by LPS stimulation and measured after 24 hrs by ELISA (reference value: 9653.7 +/- 377.3 pg/ml). The data set is classed as functional. Summed up:
as §1

Data set [12] relates to RAW264.7. The experiment in a line: Antiinflammatory activity in LPS-induced mouse RAW264.7 cells assessed as TNFalpha levels at 1.25 uM pretreated for 2 hrs followed by LPS stimulation and measured after 24 hrs by ELISA (reference value: 9653.7 +/- 377.3 pg/ml). The data set is classed as functional. The essentials:
as §1

Data set [13] relates to RAW264.7. As to the kind of experiment: Antiinflammatory activity in LPS-induced mouse RAW264.7 cells assessed as IL-6 levels at 10 uM pretreated for 2 hrs followed by LPS stimulation and measured after 12 hrs by ELISA (reference value: 1394 +/- 62.6 pg/ml). It is filed as functional. Summed up: as §1
Data set [14] relates to RAW264.7. The experiment in a line: Antiinflammatory activity in LPS-induced mouse RAW264.7 cells assessed as IL-6 levels at 1.25 uM pretreated for 2 hrs followed by LPS stimulation and measured after 6 hrs by ELISA (reference value: 472.3 +/- 25.8 pg/ml). The data set is classed as functional. The essentials: as §1
In data set [15] the test system is RAW264.7. As to the kind of experiment: Antiinflammatory activity in LPS-induced mouse RAW264.7 cells assessed as IL-6 levels at 2.5 uM pretreated for 2 hrs followed by LPS stimulation and measured after 6 hrs by ELISA (reference value: 472.3 +/- 25.8 pg/ml). The data set is classed as functional. Summed up:
as §1

The test system of data set [16] is RAW264.7. As to the kind of experiment: Antiinflammatory activity in LPS-induced mouse RAW264.7 cells assessed as IL-6 levels at 5 uM pretreated for 2 hrs followed by LPS stimulation and measured after 6 hrs by ELISA (reference value: 472.3 +/- 25.8 pg/ml). It is filed as functional. Summed up:
as §1

Data set [17] has as its system RAW264.7. As to the kind of experiment: Antiinflammatory activity in LPS-induced mouse RAW264.7 cells assessed as IL-6 levels at 10 uM pretreated for 2 hrs followed by LPS stimulation and measured after 6 hrs by ELISA (reference value: 472.3 +/- 25.8 pg/ml). It is filed as functional. Summed up: as §1
Data set [18] deals with RAW264.7. As to the kind of experiment: Antiinflammatory activity in LPS-induced mouse RAW264.7 cells assessed as IL-6 levels at 5 uM pretreated for 2 hrs followed by LPS stimulation and measured after 12 hrs by ELISA (reference value: 1394 +/- 62.6 pg/ml). The data set is classed as functional. The essentials: as §1
For data set [19], the system named is RAW264.7. The experiment in a line: Antiinflammatory activity in LPS-induced mouse RAW264.7 cells assessed as IL-6 levels at 2.5 uM pretreated for 2 hrs followed by LPS stimulation and measured after 12 hrs by ELISA (reference value: 1394 +/- 62.6 pg/ml). It is filed as functional. The essentials:
as §1

Data set [20] has as its system RAW264.7. As to the kind of experiment: Antiinflammatory activity in LPS-induced mouse RAW264.7 cells assessed as IL-6 levels at 1.25 uM pretreated for 2 hrs followed by LPS stimulation and measured after 12 hrs by ELISA (reference value: 1394 +/- 62.6 pg/ml). It is filed as functional. Summed up: as §1
Data set [21] deals with RAW264.7. As to the kind of experiment: Antiinflammatory activity in LPS-induced mouse RAW264.7 cells assessed as IL-6 levels at 10 uM pretreated for 2 hrs followed by LPS stimulation and measured after 24 hrs by ELISA (reference value: 1966.6 +/- 102.3 pg/ml). It is filed as functional. The essentials:
as §1

Data set [22] has as its system RAW264.7. The experiment in a line: Antiinflammatory activity in LPS-induced mouse RAW264.7 cells assessed as IL-6 levels at 5 uM pretreated for 2 hrs followed by LPS stimulation and measured after 24 hrs by ELISA (reference value: 1966.6 +/- 102.3 pg/ml). It is filed as functional. Summed up: as §1
Data set [23] relates to RAW264.7. As to the kind of experiment: Antiinflammatory activity in LPS-induced mouse RAW264.7 cells assessed as IL-6 levels at 2.5 uM pretreated for 2 hrs followed by LPS stimulation and measured after 24 hrs by ELISA (reference value: 1966.6 +/- 102.3 pg/ml). The data set is classed as functional. The essentials: as §1
For data set [24], the system named is RAW264.7. As to the kind of experiment: Antiinflammatory activity in LPS-induced mouse RAW264.7 cells assessed as IL-6 levels at 1.25 uM pretreated for 2 hrs followed by LPS stimulation and measured after 24 hrs by ELISA (reference value: 1966.6 +/- 102.3 pg/ml). It is filed as functional. The essentials:
as §1

The term IC50 denotes the point on the concentration scale where inhibition reaches its midpoint. For `CC1=C[C@@H](O/C=C2/C(=O)O[C@@H]3c4ccccc4C[C@H]23)OC1=O`, the IC50 in the data set on RAW264.7 [1] worked out at 6.62 µM.

Take `CC1=C[C@H](O/C=C2/C(=O)OC3c4ccccc4CC23)OC1=O` (some centres undefined): in the data set with RAW264.7 [1], the IC50 came to 4.06 µM.

Take `C[C@@H]1C[C@H]2[C@@H]3CCC4=CC(=O)C=C[C@]4(C)[C@@]3(F)[C@@H](O)C[C@]2(C)[C@@]1(O)C(=O)CO` [DEXAMETHASONE]: the Activity came to 4063.6 pg/mL in the data set on RAW264.7 [2]; 4056.3 pg/mL in the data set with RAW264.7 [3]; 3671.8 pg/mL in the data set on RAW264.7 [4]; 3219.4 pg/mL with RAW264.7 [5]; 2655 pg/mL with RAW264.7 [6]; 3393.5 pg/mL in the data set with RAW264.7 [7]. Also, the Activity in the data set with RAW264.7 [9] is 6458.3 pg/mL; in the data set with RAW264.7 [10] it was 7533.7 pg/mL; in the data set with RAW264.7 [11], 8187.9 pg/mL; in the data set with RAW264.7 [12], 8748.1 pg/mL; with RAW264.7 [13] it was 791 pg/mL; in the data set with RAW264.7 [14], 422.7 pg/mL. In addition, the Activity in the data set on RAW264.7 [15] turned out to be 393.4 pg/mL; in the data set with RAW264.7 [16], 332.8 pg/mL; in the data set on RAW264.7 [17], 269.5 pg/mL; with RAW264.7 [18], 927.7 pg/mL; with RAW264.7 [19], 1120.3 pg/mL; in the data set on RAW264.7 [20], 1240.5 pg/mL. Also, the Activity stood at 924.1 pg/mL with RAW264.7 [21], 1336.5 pg/mL in the data set with RAW264.7 [22], 1594.9 pg/mL in the data set on RAW264.7 [23] and 1770.4 pg/mL in the data set with RAW264.7 [24]. For the same compound, in data set [8], the viability at 48 h, 10 µM was found to be 100%. Besides, the IC50 with RAW264.7 [1] was 2.66 µM.

`CC1C[C@H](O/C=C2/C(=O)O[C@@H]3c4ccccc4C[C@H]23)OC1=O` (some centres undefined): the IC50 with RAW264.7 [1] is 32.3 µM.

Regarding `CC1C[C@H](O/C=C2/C(=O)O[C@H]3c4ccccc4C[C@@H]23)OC1=O` (some centres undefined), in the data set on RAW264.7 [1], the IC50 is 60.5 µM.

`CC1C[C@@H](O/C=C2/C(=O)OC3c4ccccc4CC23)OC1=O` (some centres undefined): the IC50 in the data set with RAW264.7 [1] amounted to 44.5 µM.

As for `CC1C[C@@H](O/C=C2/C(=O)O[C@H]3c4ccccc4C[C@@H]23)OC1=O` (some centres undefined), the IC50 in the data set with RAW264.7 [1] turned out to be 35.4 µM.

In the case of `CC1=C[C@@H](O/C=C2/C(=O)OC3c4ccccc4CC23)OC1=O` (some centres undefined), the half-inhibitory concentration (IC50) with RAW264.7 [1] was 4.32 µM.

On to `CC1C[C@H](O/C=C2/C(=O)OC3c4ccccc4CC23)OC1=O` (some centres undefined), for which the IC50 in the data set with RAW264.7 [1] turned out to be 42.1 µM.

Regarding `CC1=C[C@H](O/C=C2/C(=O)O[C@H]3c4ccccc4C[C@@H]23)OC1=O`, the IC50 with RAW264.7 [1] was determined as 6.34 µM.

Consider `CC1C[C@@H](O/C=C2/C(=O)O[C@@H]3c4ccccc4C[C@H]23)OC1=O` (some centres undefined), for which the IC50 in the data set on RAW264.7 [1] amounted to 64.6 µM.
